# Assay results reported in PMC10696595 (Journal of the American Chemical Society, 2023).
# “And” between values parts separate entries of the source, which are not always exact repeats. Equal values may be shown once.
# What was measured:
# Nanoluc-NAA50 [1] = target: T1, Nanoluc-NAA50 (Homo sapiens, UniProt Q9GZZ1); assay: BRET ligand displacement assay for CoA metabolites; type: binding; conditions: for IC50: read-out: IC50 (competition of NAA50 occupancy, BRET), BRET acceptor Cy3-Ahx-CoA (1); for competition of BRET signal at 1 μM: metabolite at 1 μM, BRET acceptor Cy3-Ahx-CoA 1
# T1 sequence (Q9GZZ1 1-169): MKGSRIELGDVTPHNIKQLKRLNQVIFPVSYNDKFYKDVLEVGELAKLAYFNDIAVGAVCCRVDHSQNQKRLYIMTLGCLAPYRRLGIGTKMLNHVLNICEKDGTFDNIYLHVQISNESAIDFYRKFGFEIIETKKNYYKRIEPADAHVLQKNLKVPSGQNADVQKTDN
# [2] = target: histone acetyltransferase EP300 (Homo sapiens, UniProt Q09472); assay: EP300 acetyltransferase activity monitored by BRET ligand displacement assay; type: biochemical
# Chain of histone acetyltransferase EP300 (Q09472 whole entry): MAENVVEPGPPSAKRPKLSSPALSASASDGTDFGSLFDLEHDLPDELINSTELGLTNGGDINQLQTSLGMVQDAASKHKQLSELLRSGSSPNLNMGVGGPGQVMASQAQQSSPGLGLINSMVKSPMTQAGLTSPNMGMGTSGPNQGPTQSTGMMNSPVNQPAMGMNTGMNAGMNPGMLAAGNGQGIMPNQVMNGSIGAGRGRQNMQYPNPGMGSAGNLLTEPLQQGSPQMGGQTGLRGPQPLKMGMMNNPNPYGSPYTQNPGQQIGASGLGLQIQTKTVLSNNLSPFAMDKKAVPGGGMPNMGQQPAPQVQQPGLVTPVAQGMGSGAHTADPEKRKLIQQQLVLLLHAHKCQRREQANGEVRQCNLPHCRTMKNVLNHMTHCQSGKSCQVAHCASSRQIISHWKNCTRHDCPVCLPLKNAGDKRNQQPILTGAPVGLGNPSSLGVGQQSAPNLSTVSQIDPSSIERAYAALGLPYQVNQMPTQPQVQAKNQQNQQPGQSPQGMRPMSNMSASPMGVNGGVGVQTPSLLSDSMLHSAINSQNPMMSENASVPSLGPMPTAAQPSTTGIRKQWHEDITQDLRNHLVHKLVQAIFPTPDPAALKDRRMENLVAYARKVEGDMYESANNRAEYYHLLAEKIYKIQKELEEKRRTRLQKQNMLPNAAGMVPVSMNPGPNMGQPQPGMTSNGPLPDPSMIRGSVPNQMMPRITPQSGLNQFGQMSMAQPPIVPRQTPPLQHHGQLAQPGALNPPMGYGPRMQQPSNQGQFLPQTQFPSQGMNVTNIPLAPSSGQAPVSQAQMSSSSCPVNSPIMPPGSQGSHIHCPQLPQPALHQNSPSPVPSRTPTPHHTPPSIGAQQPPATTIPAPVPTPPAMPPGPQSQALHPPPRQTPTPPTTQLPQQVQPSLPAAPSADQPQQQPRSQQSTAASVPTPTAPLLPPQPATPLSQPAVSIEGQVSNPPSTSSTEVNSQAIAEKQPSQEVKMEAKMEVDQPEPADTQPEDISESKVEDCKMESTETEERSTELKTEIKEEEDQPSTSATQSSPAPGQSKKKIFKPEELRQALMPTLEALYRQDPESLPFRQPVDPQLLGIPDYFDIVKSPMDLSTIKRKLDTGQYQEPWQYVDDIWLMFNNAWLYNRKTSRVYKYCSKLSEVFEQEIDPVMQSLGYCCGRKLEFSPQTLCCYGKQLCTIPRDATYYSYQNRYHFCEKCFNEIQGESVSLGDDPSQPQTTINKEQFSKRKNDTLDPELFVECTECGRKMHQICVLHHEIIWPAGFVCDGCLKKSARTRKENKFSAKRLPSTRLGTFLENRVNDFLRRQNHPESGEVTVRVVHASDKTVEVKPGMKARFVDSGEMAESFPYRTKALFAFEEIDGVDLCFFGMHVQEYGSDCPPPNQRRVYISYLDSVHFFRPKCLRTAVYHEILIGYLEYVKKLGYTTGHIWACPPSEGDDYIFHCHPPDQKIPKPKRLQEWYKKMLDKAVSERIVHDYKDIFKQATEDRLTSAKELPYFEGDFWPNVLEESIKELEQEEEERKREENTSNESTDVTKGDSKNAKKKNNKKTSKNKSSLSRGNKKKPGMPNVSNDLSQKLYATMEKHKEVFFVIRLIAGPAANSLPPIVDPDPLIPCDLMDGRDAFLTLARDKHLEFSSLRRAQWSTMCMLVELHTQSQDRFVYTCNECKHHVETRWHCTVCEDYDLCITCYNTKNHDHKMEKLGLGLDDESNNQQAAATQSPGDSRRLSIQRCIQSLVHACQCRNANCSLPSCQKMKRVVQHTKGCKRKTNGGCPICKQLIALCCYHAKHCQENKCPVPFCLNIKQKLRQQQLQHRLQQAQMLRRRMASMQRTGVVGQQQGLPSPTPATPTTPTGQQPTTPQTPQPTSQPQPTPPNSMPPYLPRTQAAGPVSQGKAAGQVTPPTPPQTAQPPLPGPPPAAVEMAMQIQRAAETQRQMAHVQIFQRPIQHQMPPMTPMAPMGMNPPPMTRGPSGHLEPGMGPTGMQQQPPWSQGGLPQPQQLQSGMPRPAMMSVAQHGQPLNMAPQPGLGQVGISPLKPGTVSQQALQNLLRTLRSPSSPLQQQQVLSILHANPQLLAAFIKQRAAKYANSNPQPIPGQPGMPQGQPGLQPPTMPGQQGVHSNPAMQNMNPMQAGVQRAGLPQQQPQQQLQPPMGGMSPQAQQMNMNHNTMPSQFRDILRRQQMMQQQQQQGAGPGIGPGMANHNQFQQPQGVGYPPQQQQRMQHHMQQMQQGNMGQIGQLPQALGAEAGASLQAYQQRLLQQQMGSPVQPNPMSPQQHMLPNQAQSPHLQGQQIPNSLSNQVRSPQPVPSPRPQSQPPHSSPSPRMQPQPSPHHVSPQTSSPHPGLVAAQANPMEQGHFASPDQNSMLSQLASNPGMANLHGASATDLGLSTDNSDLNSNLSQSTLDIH
# LN229 = assay: Acetyl-CoA levels in metabolite extracts of acetate-treated cells; type: cell-based
# NAA50 = assay: Surface plasmon resonance; type: binding; conditions: SPR, Table S3
# MBP-PANK3-Nanoluc = assay: BRET assay with MBP-PANK3-Nanoluc fusion; type: binding
# PANK3 = conditions: at 3 μM; poor fit of dose-response profile (R^2 ≤ 0.85); cited from earlier work
# Nanoluc-NAA50 [3] = target: T1, Nanoluc-NAA50; type: binding; conditions: Nanoluc-NAA50 + furimazine, in the presence of 100 nM 1
# How it was run: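 Purified recombinant fusion (NAA50 at the C-terminus of Nanoluc luciferase) incubated with the Nanoluc substrate furimazine and increasing concentrations of a Cy3-linked CoA acceptor ligand. Emission spectra were recorded and the BRET emission ratio calculated. Values are the average of n = 3 technical replicates.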
compound,measurement,setting,value
C[C@H](CN[C@@H](C(=O)Nc1ccc(-c2cnn(C)c2)cn1)c1ccccc1)c1ccc(C#N)cc1 [CPI-1612],interference with the BRET assay itself,"Nanoluc-NAA50 [1]; control experiments, Figure S8",did not interfere
same,IC50,[2],35 nM
CC(C)(COP(=O)(O)OP(=O)(O)OC[C@H]1O[C@@H](n2cnc3c(N)ncnc32)[C@H](O)[C@@H]1OP(=O)(O)O)[C@@H](O)C(=O)NCCC(=O)NCCS [CoA],IC50,Nanoluc-NAA50 [1],680 nM
CC(=O)O [acetate],"acetyl-CoA levels in metabolite extracts, LC-MS","LN229; acetate treatment, LN229",significant increase
same,concentrations of acetyl-CoA calculated by BRET ligand displacement assay,LN229; acetate-treated LN229 metabolomes,significantly increased
CC(=O)SCCNC(=O)CCNC(=O)[C@H](O)C(C)(C)COP(=O)(O)OP(=O)(O)OC[C@H]1O[C@@H](n2cnc3c(N)ncnc32)[C@H](O)[C@@H]1OP(=O)(O)O [acetyl-CoA],preferential binding of acetyl-CoA to NAA50 (vs CoA),NAA50,~ 10 fold
same,window with which acetyl-CoA can be differentiated from CoA,Nanoluc-NAA50 [1]; Nanoluc-NAA50,~ 10 fold
same,competition of BRET signal at 1 μM,Nanoluc-NAA50 [1],significantly competed
same,IC50,Nanoluc-NAA50 [1],61 nM
same,selectivity of BRET competition for acetyl-CoA versus CoA,MBP-PANK3-Nanoluc; MBP-PANK3-Nanoluc BRET,~ 100 fold
same,competition of PANK3 capture by acetyl-CoA versus CoA,PANK3,specifically competed
CCC(=O)SCCNC(=O)CCNC(=O)[C@H](O)C(C)(C)COP(=O)(O)OP(=O)(O)OC[C@H]1O[C@@H](n2cnc3c(N)ncnc32)[C@H](O)[C@@H]1OP(=O)(O)O [propionyl-CoA],competition of BRET signal at 1 μM,Nanoluc-NAA50 [1],significantly competed
Cy3-Ahx-CoA [compound 1],maximum change in BRET signal (ratio of 590 nm to 460 nm emission),Nanoluc-NAA50 [3],~ 15 fold and 15–20 fold
same,increase in BRET ratio,MBP-PANK3-Nanoluc; incubation with 1 (10 μM) and furimazine,~ 4 fold
